Measurements from ChEMBL document CHEMBL5321217, “Identification of pyrrolo[3',4':3,4]cyclohepta[1,2-d][1,2]oxazoles as promising new candidates for the treatment of lymphomas” (Eur J Med Chem, 2023).

Legend:
UACC-257 = assay: Antiproliferative activity against human UACC-257 cells assessed as growth inhibition incubated for 72 hrs by assay; format: functional
IGROV-1 = assay: Antiproliferative activity against human IGROV-1 cells assessed as growth inhibition incubated for 72 hrs by MTT assay; format: functional
HOP-92 = assay: Antiproliferative activity against human HOP-92 cells assessed as growth inhibition incubated for 72 hrs by MTT assay; format: functional
SNB-19 = assay: Antiproliferative activity against human SNB-19 cells assessed as growth inhibition incubated for 72 hrs by MTT assay; format: functional
NCI-H23 = assay: Antiproliferative activity against human NCI-H23 cells assessed as growth inhibition incubated for 72 hrs by MTT assay; format: functional
TK-10 = assay: Antiproliferative activity against human TK-10 cells assessed as growth inhibition incubated for 72 hrs by MTT assay; format: functional
SK-MEL-5 = assay: Antiproliferative activity against human SK-MEL-5 cells assessed as growth inhibition incubated for 72 hrs by MTT assay; format: functional
[1] = Antiproliferative activity against human MINO cells assessed as cell growth inhibition measured after 72 hrs by MTT assay; format: functional, cell-based
Summary of the method: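 Lymphoma cells in RPMI-1640 with 20% FBS, seeded at 5,000–10,000 cells/well depending on doubling time. Exposed for 72 h at 37 °C, 5% CO2 to a 1:2 serial dilution from 0 to 10 μM (DMSO ≤0.1%). MTT from a 5 mg/mL stock was added for 4 h, cells were lysed with 25% SDS, and A570 was read against medium-only blanks. IC50 from triplicate assays.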

SK-MEL-28 = assay: Antiproliferative activity against human SK-MEL-28 cells assessed as growth inhibition incubated for 72 hrs by MTT assay; format: functional
OVCAR-4 = assay: Antiproliferative activity against human OVCAR-4 cells assessed as growth inhibition incubated for 72 hrs by MTT assay; format: functional
SK-MEL-2 = assay: Antiproliferative activity against human SK-MEL-2 cells assessed as growth inhibition incubated for 72 hrs by MTT assay; format: functional

| Structure (SMILES) | GI50 (UACC-257) [nM] | GI50 (IGROV-1) [nM] | GI50 (HOP-92) [nM] | GI50 (SNB-19) [nM] | GI50 (NCI-H23) [nM] | GI50 (TK-10) [nM] | GI50 (SK-MEL-5) [nM] | IC50 [1] [nM] | GI50 (SK-MEL-28) [nM] | GI50 (OVCAR-4) [nM] | GI50 (SK-MEL-2) [nM] |
| --- | --- | --- | --- | --- | --- | --- | --- | --- | --- | --- | --- |
| COc1ccc(Cn2cc3c(c2-c2cc(OC)c(OC)c(OC)c2)CCCc2cnoc2-3)cc1N | 580 | 1560 | 520 | 810 | 1340 | 96600 | 1130 | 400 | 2930 | – | – |
| COc1ccc(Cn2cc3c(c2-c2cc(OC)c(OC)c(OC)c2)CCCc2cnoc2-3)cc1 | – | 560 | 1270 | 1530 | 2620 | – | 2000 | 900 | – | 4970 | 1610 |
